Reference: ChEMBL document CHEMBL4406810, “Modifications on the Amino-3,5-dicyanopyridine Core To Obtain Multifaceted Adenosine Receptor Ligands with Antineuropathic Activity” (J Med Chem, 2019)
The source made the active and inactive calls. The rule behind the calls is not given here.

Assays:
[1] = target: T1, Adenosine receptor A1 (Homo sapiens) (UniProt P30542); assay: Inverse agonist activity at human A1AR expressed in CHO cells assessed as increase in forskolin-stimulated cAMP production by alphascreen assay relative to DPCPX; type: functional, cell-based
T1 sequence (whole entry): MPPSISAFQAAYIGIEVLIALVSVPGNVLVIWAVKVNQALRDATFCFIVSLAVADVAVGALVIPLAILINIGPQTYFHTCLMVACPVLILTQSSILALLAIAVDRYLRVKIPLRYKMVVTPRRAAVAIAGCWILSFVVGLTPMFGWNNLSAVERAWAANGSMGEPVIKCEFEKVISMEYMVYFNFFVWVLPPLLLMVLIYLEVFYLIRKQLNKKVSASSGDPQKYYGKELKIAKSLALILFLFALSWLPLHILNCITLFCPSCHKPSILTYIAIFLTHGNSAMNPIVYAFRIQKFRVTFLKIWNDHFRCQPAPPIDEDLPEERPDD
Summary of the method: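 Compounds at 1 nM to 1 µM. cAMP rise measured by AlphaScreen. EC50 from sigmoid fit. […] Four independent experiments in triplicate.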

[2] = target: T2, Adenosine receptor A2b (Homo sapiens, UniProt P29275); assay: Agonist activity at human A2B expressed in CHO cells assessed as stimulation of cAMP production by alphascreen assay; type: functional, cell-based
T2 sequence (P29275 whole entry): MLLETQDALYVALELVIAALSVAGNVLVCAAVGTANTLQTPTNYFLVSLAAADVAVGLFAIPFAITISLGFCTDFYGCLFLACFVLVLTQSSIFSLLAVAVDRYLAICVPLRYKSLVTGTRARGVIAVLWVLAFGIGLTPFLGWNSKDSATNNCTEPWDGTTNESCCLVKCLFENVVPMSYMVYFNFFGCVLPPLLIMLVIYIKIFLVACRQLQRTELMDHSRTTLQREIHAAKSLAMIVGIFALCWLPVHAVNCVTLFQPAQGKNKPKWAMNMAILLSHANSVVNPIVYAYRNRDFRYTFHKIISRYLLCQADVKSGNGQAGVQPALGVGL
Summary of the method: (§1)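 Compounds tested alone at final 1 nM to 1 µM. cAMP measured by AlphaScreen. Efficacy taken at 1 µM relative to NECA 1 µM (=100%). Four independent experiments in triplicate.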

[3] = target: T3, Adenosine receptor A2b (Homo sapiens) (UniProt P29275); assay: Agonist activity at human A2B expressed in CHO cells assessed as stimulation of cAMP production at 1 uM by alphascreen assay relative to NECA; type: functional, cell-based; summary of the method: as §1
T3 sequence (whole entry): T2 sequence (P29275 whole entry)

[4] = system: CHO; assay: Effect on cAMP level in wild-type CHO cells at 0.001 to 1 uM by alphascreen assay; type: functional, cell-based; details: Cricetulus griseus
Summary of the method: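 Compounds at 1 nM to 1 µM final concentrations. cAMP quantified with AlphaScreen kit. Four independent experiments, each in triplicate.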

[5] = target: T4, Adenosine receptor A1 (Homo sapiens, UniProt P30542); assay: Displacement of [3H]DPCPX from human A1AR expressed in CHO cell membranes measured after 90 mins by scintillation counting method
T4 sequence (P30542 whole entry): T1 sequence (whole entry)
Summary of the method: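 Nonspecific binding with 1 µM DPCPX. GF/B filtration and scintillation counting. Ki by Cheng–Prusoff. Inhibition % at 1 µM. Four experiments in triplicate.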

[6] = target: T5, Adenosine receptor A3 (Homo sapiens) (UniProt P0DMS8); assay: Displacement of [125I]ABMECA from human A3R expressed in CHO cell membranes at 1 uM measured after 120 mins by scintillation counting method relative to control
T5 sequence (whole entry): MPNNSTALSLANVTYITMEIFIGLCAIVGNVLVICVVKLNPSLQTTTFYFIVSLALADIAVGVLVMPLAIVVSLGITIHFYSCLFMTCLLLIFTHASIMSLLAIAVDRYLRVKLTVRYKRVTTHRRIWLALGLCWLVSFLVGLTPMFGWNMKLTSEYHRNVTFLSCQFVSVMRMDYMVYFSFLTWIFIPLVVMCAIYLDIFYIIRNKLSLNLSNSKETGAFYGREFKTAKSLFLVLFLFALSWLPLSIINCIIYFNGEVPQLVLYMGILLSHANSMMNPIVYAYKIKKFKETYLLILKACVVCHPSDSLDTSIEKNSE
Summary of the method: (§2)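 Nonspecific binding with 1 µM AB-MECA. GF/B filtration and counting. Ki via Cheng–Prusoff. Percent inhibition at 1 µM. Four experiments in triplicate.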

[7] = target: T6, Adenosine receptor A2a (Homo sapiens, UniProt P29274); assay: Displacement of [3H]ZM241385 from human A2AR expressed in CHO cell membranes at 1 uM measured after 60 mins by scintillation counting method relative to control
Summary of the method: (§3)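 Nonspecific binding defined with 1 µM ZM241385. Filtered on GF/B, scintillation counted. Ki by Cheng–Prusoff. Percent inhibition at 1 µM. Four experiments in triplicate.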

[8] = target: T4, Adenosine receptor A1; assay: Inverse agonist activity at human A1AR expressed in CHO cells assessed as increase in forskolin-stimulated cAMP production by alphascreen assay; type: functional, cell-based
Summary of the method: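 Compounds at 1 nM to 1 µM. cAMP rise measured by AlphaScreen. EC50 from sigmoid fit. Four independent experiments in triplicate.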

[9] = target: T6, Adenosine receptor A2a; assay: Displacement of [3H]ZM241385 from human A2AR expressed in CHO cell membranes measured after 60 mins by scintillation counting method; summary of the method: as §3
[10] = target: T7, Adenosine receptor A3 (Homo sapiens, UniProt P0DMS8); assay: Displacement of [125I]ABMECA from human A3R expressed in CHO cell membranes measured after 120 mins by scintillation counting method; summary of the method: as §2
T7 sequence (P0DMS8 whole entry): T5 sequence (whole entry)

[11] = target: T3, Adenosine receptor A2b (Homo sapiens); assay: Antagonist activity at human A2BR expressed in CHO cells assessed as inhibition of NECA-stimulated cAMP production at 1 uM by alphascreen assay relative to control; type: functional, cell-based
Summary of the method: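 Compounds added at 1 nM to 1 µM final, with percent inhibition read at 1 µM. AlphaScreen cAMP read-out. IC50 by sigmoid non-linear regression. Four independent experiments in triplicate.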

T6 sequence (P29274 whole entry): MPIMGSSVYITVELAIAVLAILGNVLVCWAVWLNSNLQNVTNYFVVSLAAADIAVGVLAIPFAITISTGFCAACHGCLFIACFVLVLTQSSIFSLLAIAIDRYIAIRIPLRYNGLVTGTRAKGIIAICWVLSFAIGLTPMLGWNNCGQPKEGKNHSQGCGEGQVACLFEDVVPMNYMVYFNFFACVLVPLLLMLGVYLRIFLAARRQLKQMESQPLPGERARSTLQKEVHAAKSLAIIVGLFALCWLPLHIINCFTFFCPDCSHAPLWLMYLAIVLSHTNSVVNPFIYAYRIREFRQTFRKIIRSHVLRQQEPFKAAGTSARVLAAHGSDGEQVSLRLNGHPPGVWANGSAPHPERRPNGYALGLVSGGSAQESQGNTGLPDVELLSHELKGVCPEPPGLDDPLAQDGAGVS

| Structure (SMILES) | Emax [1] [%] | EC50 [2] [nM] | Efficacy [3] [%] | Activity [4] | Ki [5] [nM] | inhibition [6] [%] | inhibition [7] [%] | EC50 [8] [nM] | Ki [9] [nM] | Ki [10] [nM] | inhibition [11] [%] |
| --- | --- | --- | --- | --- | --- | --- | --- | --- | --- | --- | --- |
| COC(=O)c1ccc(CSc2nc(N)c(C#N)c(-c3ccco3)c2C#N)o1 | 24 | > 1000 | 7 | inactive | 82 | 11 | 1 | 185 |  |  |  |
| N#CCSc1nc(N)c(C#N)c(-c2ccco2)c1C#N |  | > 1000 | 1 | inactive | 93 |  |  |  | 887 | 582 |  |
| N#Cc1c(N)nc(SCc2ccccn2)c(C#N)c1-c1ccco1 | 30 | > 1000 | 9 | inactive | 2.71 |  |  | 3.41 | 108 | 134 |  |
| N#Cc1cccc(CSc2nc(N)c(C#N)c(-c3ccco3)c2C#N)c1 | 100 | > 1000 | 7 | inactive | 1.02 |  |  | 4.82 | 93 | 668 |  |
| COC(=O)c1cccc(CSc2nc(N)c(C#N)c(-c3cccnc3)c2C#N)c1 | 72 | > 1000 | 15 | inactive | 1.18 | 8 |  | 6.26 | 636 |  |  |
| CC(=O)Nc1nc(SCCO)c(C#N)c(-c2ccco2)c1C#N |  | > 1000 | 3 | inactive | 243 |  | 11 |  |  | 211 |  |
| COC(=O)CSc1nc(N)c(C#N)c(-c2ccco2)c1C#N |  | > 1000 | 4 | inactive | 108 | 25 | 17 |  |  |  |  |
| CCCn1c(=O)c2[nH]c(C3CCCC3)nc2n(CCC)c1=O |  |  | 1 |  |  |  |  |  |  |  |  |
| N#Cc1c(N)nc(OCCO)c(C#N)c1-c1ccco1 |  | > 1000 | 11 | inactive | 632 | 3 | 25 |  |  |  |  |
| N#Cc1c(N)nc(SCC(N)=O)c(C#N)c1-c1ccco1 |  | > 1000 | 17 | inactive | 175 |  | 21 |  |  | 177 |  |
| COC(=O)c1cccc(CSc2nc(N)c(C#N)c(-c3ccoc3)c2C#N)c1 | 51 | > 1000 | 7 | inactive | 2.11 | 1 |  | 4.35 | 96 |  |  |
| N#Cc1c(N)nc(SCCO)c(C#N)c1-c1cccs1 | 74 | 885 | 69 | inactive | 52 |  | 1 | 107 |  | 554 |  |
| N#Cc1c(N)nc(NCCO)c(C#N)c1-c1cccs1 |  | > 1000 | 1 | inactive | 324 | 29 | 33 |  |  |  | 4 |
| N#Cc1c(N)nc(SCCO)c(C#N)c1-c1cccnc1 | 75 | > 1000 | 18 | inactive | 35 | 22 | 7 | 94 |  |  |  |
| COC(=O)c1cccc(CSc2nc(N)c(C#N)c(-c3cccs3)c2C#N)c1 | 56 | 982 | 62 | inactive | 2.72 | 15 |  | 3.85 | 693 |  |  |
| N#Cc1c(N)nc(SCC(=O)OCc2ccccc2)c(C#N)c1-c1ccco1 | 53 | > 1000 | 10 | inactive | 86 | 1 | 8 | 192 |  |  |  |
| N#Cc1c(NC2CCCC2)nc(SCCO)c(C#N)c1-c1ccco1 |  | > 1000 | 1 | inactive | 742 |  | 8 |  |  | 780 |  |
| N#Cc1c(N)nc(SCCO)c(C#N)c1-c1ccsc1 | 62 | > 1000 | 8 | inactive | 60 | 33 | 9 | 142 |  |  |  |
| N#Cc1c(N)nc(SCC(=O)c2ccccc2)c(C#N)c1-c1ccco1 | 29 | > 1000 | 1 | inactive | 23 | 26 |  | 57 | 224 |  |  |
